In PubChem BioAssay AID588558 (Sanford-Burnham Center for Chemical Genomics, 2011):
Active and inactive are the calls of the source.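 The calls were made as follows: active = mean IC50 of 20 µM or lower in the 24 hour cytotoxicity test; inactive = the rest.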

System: CHO-XBP1 cytotoxicity, ATPlite luminescence, 24 h
Experiment: cytotoxicity in CHO-XBP1 reporter cells, SAR follow-up, cytotoxicity control for UPR apoptotic arm activator project, cell-based, 24 h exposure, ATPlite luminescence (AID 588558)
Summary of the method: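 Material: CHO-XBP1 cells | Quantity: 1000 cells/well | Medium: F12 with 10% FBS | Incubation: 24 h compound exposure at 37 °C | Measured by: ATPLite 1-Step luminescence | Controls: Tunicamycin positive control, final concentration 10 µg/mL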

Compound	IC50
Cc1cc(C)c2nc(NC(=O)c3ccccn3)sc2c1	3.75 µM
O=C(Nc1ccc(S(=O)(=O)N2CCC(O)CC2)cc1)c1ccc([N+](=O)[O-])o1	27.9 µM (inactive)
O=C(Nc1nc2c(F)cc(F)cc2s1)c1ccccn1	1.59 µM
O=C(Nc1nc2c(F)ccc(F)c2s1)c1ccccn1	1.06 µM
O=C(Nc1ccc(S(=O)(=O)N2CCC(F)CC2)cc1)c1ccc([N+](=O)[O-])o1	24.7 µM (inactive)
O=C(Nc1ccc(S(=O)(=O)c2ccccc2)cc1)c1ccc([N+](=O)[O-])o1	18.5 µM
O=C(Nc1ccc(S(=O)(=O)N2CCNCC2)cc1)c1ccc([N+](=O)[O-])o1	> 80 µM (inactive)
O=C(Nc1nc2ccc(Cl)cc2s1)c1ccccn1	1.36 µM
O=C(Nc1nc2cc(F)ccc2s1)c1ccccn1	1.26 µM
CC1CN(S(=O)(=O)c2ccc(NC(=O)c3ccc([N+](=O)[O-])o3)cc2)CC(C)O1 (stereo not given)	34.9 µM (inactive)
O=C(Nc1ccc(S(=O)(=O)C2CCOCC2)cc1)c1ccc([N+](=O)[O-])o1	37.6 µM (inactive)
CC1CCN(S(=O)(=O)c2ccc(NC(=O)c3ccc([N+](=O)[O-])o3)cc2)CC1	32.2 µM (inactive)
O=C(Nc1ccc(S(=O)(=O)N2CCC(Cl)CC2)cc1)c1ccc([N+](=O)[O-])o1	> 80 µM (inactive)
O=C(Nc1nc2cccc(F)c2s1)c1ccccn1	1.76 µM
O=C(Nc1nc2c(Cl)cc(Cl)cc2s1)c1ccccn1	8.77 µM
O=C(Nc1nc2ccc(F)cc2s1)c1ccccn1	1.99 µM
O=C(Nc1nc2cc(F)c(F)cc2s1)c1ccccn1	1.81 µM
O=C(Nc1ccc(S(=O)(=O)C2CCCCC2)cc1)c1ccc([N+](=O)[O-])o1	22.1 µM (inactive)
O=C(Nc1nc2c(F)c(F)ccc2s1)c1ccccn1	1.35 µM
O=C(Nc1ccc(S(=O)(=O)N2CCOCC2)cc1)c1ccc([N+](=O)[O-])o1	32.3 µM (inactive)
O=C(Nc1nc2cc(F)cc(F)c2s1)c1ccccn1	1.05 µM
O=C(Nc1ccc(S(=O)(=O)N2CCOCC2)cc1)c1ccc([N+](=O)[O-])s1	> 80 µM (inactive)
O=C(Nc1ccc(S(=O)(=O)N2CCCCC2)cc1)c1ccc([N+](=O)[O-])o1	> 80 µM (inactive)
O=C(Nc1nc2c(F)cccc2s1)c1ccccn1	1.42 µM
O=C(Nc1nc2ccc(C(F)(F)F)cc2s1)c1ccccn1	0.97 µM
CC(C)(C)C1CCN(S(=O)(=O)c2ccc(NC(=O)c3ccc([N+](=O)[O-])o3)cc2)CC1	2.68 µM
CC1(C)CCN(S(=O)(=O)c2ccc(NC(=O)c3ccc([N+](=O)[O-])o3)cc2)CC1	18 µM
O=C(Nc1ccc(S(=O)(=O)N2CCCC2)cc1)c1ccc([N+](=O)[O-])o1	19.2 µM
O=C(Nc1nc2ccc(F)c(F)c2s1)c1ccccn1	1.19 µM
O=C(Nc1ccc(S(=O)(=O)N2CCC3(CCCCC3)CC2)cc1)c1ccc([N+](=O)[O-])o1	9.05 µM
